Measurements collected from several papers.
Lines come from different studies, so protocols differ. Converted amounts (≈) assume the structure as drawn.

CCOC(=O)N[C@H](C(=O)N1CCC[C@@H]1C(=O)Nc1cccc(C#CC#Cc2cccc(NC(=O)[C@H]3CCCN3C(=O)[C@@H](NC(=O)OCC)C(C)C)c2)c1)C(C)C
EC50 (Hepatitis C virus; viral replication, inhibitor, luciferase; Huh-5-2, GETYPE1B; 72 h, replicon): 1780 nM

Nc1nc(N)c2ncn([C@@H]3O[C@H](CO)[C@@H](F)[C@@H]3F)c2n1
EC50 (Hepatitis C virus; viral replication, inhibitor; Huh-7; replicon): > 10000 nM

CC(=O)OC[C@@]1(C)[C@H]2CC[C@@H]3CN(C4CCCC4)[C@@H](C4=CCOC4=O)C[C@H]3[C@]2(C)CC[C@H]1OC(C)=O
inhibition (unidentified human coronavirus; cytopathic effect; MRC5; 25 µM, 72 h): 6.8%

N#CC(=Cc1ccc([N+](=O)[O-])cc1)C1=NC(=O)C(=Cc2cn(-c3ccccc3)nc2-c2ccccc2)S1
inhibition zone (Acinetobacter baumannii; microbial growth, well diffusion; 100000 µg/mL): 19 mm

C[C@]1(CO)[C@H]2CC[C@@H]3CN(Cc4ccc(F)c(Cl)c4)[C@@H](C4=CCOC4=O)C[C@H]3[C@]2(C)CC[C@H]1O
inhibition (unidentified human coronavirus; cytopathic effect; MRC5; 25 µM, 72 h): 20%

Cc1c(NC(=O)CC2=NC(=O)CS2)c(=O)n(-c2ccccc2)n1C
inhibition zone (Acinetobacter baumannii; microbial growth, well diffusion; 100000 µg/mL): 26 mm

COC(=O)N[C@H](C(=O)N1CCC[C@H]1c1ncc(-c2ccc(-c3ccc(-c4cnc([C@@H]5CCCN5C(=O)[C@@H](NC(=O)OC)C(C)C)[nH]4)cc3)cc2)[nH]1)C(C)C
EC50 (Hepatitis C virus; viral replication, inhibitor; HEK-293T, GETYPE2A; replicon): 0.0035 nM

CCCCCCC/C=C/C(=O)N1C(=O)/C(=C(\O)c2ccc(F)cc2)C(=O)C1CC(C)C (centres unmarked)
MIC (Proteus mirabilis; microbial growth; ATCC25933): > 200 µg/mL

Nc1nc(Cl)c2ncn([C@@H]3O[C@H](COC(=O)c4ccccc4)[C@@H](F)[C@@H]3F)c2n1
EC90 (Hepatitis C virus; viral replication, inhibitor; Huh-7; replicon): 10 µM

CC1(C)OC[C@@]2(C)[C@H]3CC[C@@H]4CN(Cc5ccc(C(C)(C)C)cc5)[C@@H](C5=CCOC5=O)C[C@H]4[C@]3(C)CC[C@H]2O1
inhibition (unidentified human coronavirus; cytopathic effect; MRC5; 25 µM, 72 h): 103%

Cc1ccc(S(=O)(=O)Nc2ncc(-c3nc4ccccc4s3)c(N)n2)cc1
IC50 (Enterovirus B; plaque formation; BGM, B4): 110 µg/mL (≈ 277 µM)

CCCCOC(=O)N[C@@H](CC(C)C)C(=O)N1CCC[C@H]1C(=O)Nc1ccc(C#CC#Cc2ccc(NC(=O)[C@@H]3CCCN3C(=O)[C@H](CC(C)C)NC(=O)OCCCC)cc2)cc1
EC50 (Hepatitis C virus; viral replication, inhibitor, luciferase; Huh-5-2, GETYPE1B; 72 h, replicon): > 10000 nM

CCCCCCC/C=C/C(=O)N1C(=O)/C(=C(/C)O)C(=O)C1CCC(=O)O (centres unmarked)
MIC (Proteus mirabilis; microbial growth; ATCC25933): > 200 µg/mL

COC(=O)N[C@H](C(=O)N1CCC[C@H]1C(=O)Nc1cccc(C#CC#Cc2cccc(NC(=O)[C@@H]3CCCN3C(=O)[C@@H](NC(=O)OC)C(C)C)c2)c1)C(C)C
EC50 (Hepatitis C virus; viral replication, inhibitor, luciferase; GETYPE4A; replicon): 6.11 nM

CC(=O)OC[C@@]1(C)[C@H]2CC[C@@H]3CN(Cc4ccc(Br)cc4)[C@@H](C4=CCOC4=O)C[C@H]3[C@]2(C)CC[C@H]1OC(C)=O
inhibition (unidentified human coronavirus; cytopathic effect; MRC5; 25 µM, 72 h): 107%

COC(=O)N[C@@H](CC(C)C)C(=O)N1CCC[C@H]1C(=O)Nc1cccc(C#CC#Cc2cccc(NC(=O)[C@@H]3CCCN3C(=O)[C@H](CC(C)C)NC(=O)OC)c2)c1
EC50 (Hepatitis C virus; viral replication, inhibitor, luciferase; Huh-5-2, GETYPE1B; 72 h, replicon): > 20000 nM

COc1nc(OC)c2ncn([C@@H]3O[C@H](CO)[C@@H](F)[C@@H]3F)c2n1
EC50 (Hepatitis C virus; viral replication, inhibitor; Huh-7; replicon): > 10000 nM
